Reference: ChEMBL document CHEMBL4425130, “Macrocyclic Prodrugs of a Selective Nonpeptidic Direct Thrombin Inhibitor Display High Permeability, Efficient Bioconversion but Low Bioavailability” (J Med Chem, 2016)

How the values were obtained:
[1] = molecular target: Prothrombin (Homo sapiens, UniProt P00734); experiment: Inhibition of human alpha-thrombin using S-2366 as substrate after 40 mins
[2] = system: Plasma; experiment: Anticoagulant activity in human citrated plasma assessed as concentration required to double activated partial thromboplastin time after 3 mins by coagulation analyser; type: functional, cell-free; conditions: 0.05 h
[3] = species: Homo sapiens; experiment: Selectivity ratio of Ki for human F11a to Ki for human alpha-thrombin
[4] = molecular target: Coagulation factor X (Homo sapiens, UniProt P00742); experiment: Inhibition of human F10a using S-2765 as substrate preincubated for 300 secs followed by substrate addition measured after 40 mins
Sequence of Coagulation factor X (P00742 41-179 limits assumed): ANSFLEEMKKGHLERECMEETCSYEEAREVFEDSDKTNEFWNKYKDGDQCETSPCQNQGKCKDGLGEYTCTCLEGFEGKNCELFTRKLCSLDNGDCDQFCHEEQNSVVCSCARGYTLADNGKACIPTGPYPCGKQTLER
Sequence of Coagulation factor X (P00742 235-488 limits assumed): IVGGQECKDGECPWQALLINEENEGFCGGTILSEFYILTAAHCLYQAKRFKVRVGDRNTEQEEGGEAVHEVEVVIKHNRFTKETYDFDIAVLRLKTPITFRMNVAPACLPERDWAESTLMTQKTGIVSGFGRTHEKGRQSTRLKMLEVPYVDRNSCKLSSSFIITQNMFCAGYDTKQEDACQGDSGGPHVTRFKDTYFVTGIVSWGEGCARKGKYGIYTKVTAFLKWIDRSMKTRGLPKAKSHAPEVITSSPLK
How it was run: (§1)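 Human proteases assayed at one substrate concentration with ten inhibitor concentrations at 37 °C, ≤1.3% DMSO, in an enzyme-specific Tris-HCl pH 7.4 buffer. Enzyme and inhibitor preincubated 300 s, then substrate added; absorbance read at 405 nm after 40 min. IC50 converted to Ki by IC50 = Ki(1+S/KM), using KM measured under assay conditions.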

[5] = species: Homo sapiens; experiment: Selectivity ratio of Ki for human tissue factor/F7a to Ki for human alpha-thrombin
[6] = species: Homo sapiens; experiment: Selectivity ratio of Ki for human plasmin to Ki for human alpha-thrombin
[7] = species: Homo sapiens; experiment: Selectivity ratio of Ki for human F10a to Ki for human alpha-thrombin
[8] = molecular target: Plasminogen (Homo sapiens, UniProt P00747); experiment: Inhibition of human plasmin using S-2366 as substrate preincubated for 300 secs followed by substrate addition measured after 40 mins; how it was run: as §1
Sequence of Plasminogen (P00747 97-580 limits assumed): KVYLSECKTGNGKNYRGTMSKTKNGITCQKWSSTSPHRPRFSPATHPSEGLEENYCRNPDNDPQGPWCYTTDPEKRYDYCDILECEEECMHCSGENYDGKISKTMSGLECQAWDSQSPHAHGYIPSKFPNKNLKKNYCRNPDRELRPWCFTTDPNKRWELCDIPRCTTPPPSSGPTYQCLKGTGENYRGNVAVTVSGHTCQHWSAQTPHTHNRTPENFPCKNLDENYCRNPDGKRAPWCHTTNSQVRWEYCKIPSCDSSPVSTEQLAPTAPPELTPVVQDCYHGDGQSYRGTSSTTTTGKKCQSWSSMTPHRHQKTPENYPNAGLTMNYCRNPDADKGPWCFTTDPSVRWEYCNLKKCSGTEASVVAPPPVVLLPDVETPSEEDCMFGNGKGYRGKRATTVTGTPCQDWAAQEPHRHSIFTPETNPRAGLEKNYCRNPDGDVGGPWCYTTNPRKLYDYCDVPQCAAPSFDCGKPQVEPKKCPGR
Sequence of Plasminogen (P00747 581-810 limits assumed): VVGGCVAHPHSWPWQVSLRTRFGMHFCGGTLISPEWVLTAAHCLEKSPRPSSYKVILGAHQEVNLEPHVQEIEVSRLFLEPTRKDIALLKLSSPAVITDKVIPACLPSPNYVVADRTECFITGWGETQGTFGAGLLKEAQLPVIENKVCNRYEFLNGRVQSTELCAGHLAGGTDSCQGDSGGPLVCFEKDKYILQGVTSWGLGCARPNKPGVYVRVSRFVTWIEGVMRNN

[9] = Inhibition of human tissue factor/F7a using spectrozyme as substrate preincubated for 300 secs followed by substrate addition measured after 40 mins; how it was run: as §1
[10] = Intrinsic clearance in Sprague-Dawley rat liver microsomes at 1 umol/L after 7 to 30 mins by LC-MS/MS method; type: ADME, Microsome; conditions: read-out: CLH
[11] = molecular target: Cytochrome P450 3A4 (Homo sapiens, UniProt P08684); experiment: Inhibition of human CYP3A4; type: ADME
Sequence of Cytochrome P450 3A4 (P08684 whole entry): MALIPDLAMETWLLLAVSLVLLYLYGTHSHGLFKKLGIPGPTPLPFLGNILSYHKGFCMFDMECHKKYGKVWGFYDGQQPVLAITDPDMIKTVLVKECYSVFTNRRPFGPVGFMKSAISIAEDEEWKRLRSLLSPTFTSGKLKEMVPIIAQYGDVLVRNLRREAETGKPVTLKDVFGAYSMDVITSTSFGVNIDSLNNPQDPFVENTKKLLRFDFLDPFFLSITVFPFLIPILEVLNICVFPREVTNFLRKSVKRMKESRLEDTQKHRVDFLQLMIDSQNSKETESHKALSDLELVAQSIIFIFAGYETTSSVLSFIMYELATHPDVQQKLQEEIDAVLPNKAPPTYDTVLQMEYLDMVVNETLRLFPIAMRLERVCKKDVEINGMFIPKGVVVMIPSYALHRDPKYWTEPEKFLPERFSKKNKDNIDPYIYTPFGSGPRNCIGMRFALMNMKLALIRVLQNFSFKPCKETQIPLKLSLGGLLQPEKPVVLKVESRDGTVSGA

[12] = molecular target: Coagulation factor IX (Homo sapiens, UniProt P00740); experiment: Inhibition of human F9a using pefachrome F9a as substrate preincubated for 300 secs followed by substrate addition measured after 40 mins
Sequence of Coagulation factor IX (P00740 47-191 limits assumed): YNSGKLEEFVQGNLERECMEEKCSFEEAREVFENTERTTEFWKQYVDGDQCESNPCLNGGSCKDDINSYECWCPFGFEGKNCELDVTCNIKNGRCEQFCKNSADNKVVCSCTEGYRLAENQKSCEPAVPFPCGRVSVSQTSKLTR
Sequence of Coagulation factor IX (P00740 227-461 limits assumed): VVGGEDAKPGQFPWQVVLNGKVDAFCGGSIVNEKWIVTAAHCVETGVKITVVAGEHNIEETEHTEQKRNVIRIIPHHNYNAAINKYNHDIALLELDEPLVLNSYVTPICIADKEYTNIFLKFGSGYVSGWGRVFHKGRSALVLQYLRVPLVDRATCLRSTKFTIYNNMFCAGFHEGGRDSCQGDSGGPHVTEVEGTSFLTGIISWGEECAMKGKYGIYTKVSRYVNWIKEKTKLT

[13] = species: Rattus norvegicus; experiment: Antithrombotic activity in rat caval vein thrombosis model assessed as prevention of venous thrombosis; type: functional, organism-based
[14] = molecular target: Thrombin & trypsin (Homo sapiens) (UniProt P00734+P07477+P07478+P35030); experiment: Selectivity ratio of Ki for human trypsin 1 to Ki for human alpha-thrombin; type: protein assay
[15] = molecular target: Coagulation factor XI (Homo sapiens, UniProt P03951); experiment: Inhibition of human F11a using S-2366 as substrate preincubated for 300 secs followed by substrate addition measured after 40 mins; how it was run: as §1
Sequence of Coagulation factor XI (P03951 19-387 limits assumed): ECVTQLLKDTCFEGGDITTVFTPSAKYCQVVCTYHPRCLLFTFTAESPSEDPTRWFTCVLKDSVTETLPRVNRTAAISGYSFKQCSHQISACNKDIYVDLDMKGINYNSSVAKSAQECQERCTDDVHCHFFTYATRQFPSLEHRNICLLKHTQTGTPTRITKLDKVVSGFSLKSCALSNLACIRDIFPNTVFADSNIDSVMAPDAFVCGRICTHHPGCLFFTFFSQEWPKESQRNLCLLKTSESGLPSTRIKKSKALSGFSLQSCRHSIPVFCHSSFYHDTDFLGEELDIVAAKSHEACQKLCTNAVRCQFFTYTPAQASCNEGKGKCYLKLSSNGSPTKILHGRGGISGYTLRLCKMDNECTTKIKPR
Sequence of Coagulation factor XI (P03951 388-625 limits assumed): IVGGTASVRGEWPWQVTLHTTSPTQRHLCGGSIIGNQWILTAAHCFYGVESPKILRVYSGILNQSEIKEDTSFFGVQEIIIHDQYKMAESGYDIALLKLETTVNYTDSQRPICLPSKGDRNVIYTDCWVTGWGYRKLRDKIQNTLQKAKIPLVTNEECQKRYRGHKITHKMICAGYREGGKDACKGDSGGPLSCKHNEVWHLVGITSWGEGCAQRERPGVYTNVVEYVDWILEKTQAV

[16] = molecular target: Serine protease 1 (Homo sapiens, UniProt P07477); experiment: Inhibition of human trypsin 1 using S-2222 as substrate preincubated for 300 secs followed by substrate addition measured after 40 mins; how it was run: as §1
Sequence of Serine protease 1 (P07477 whole entry): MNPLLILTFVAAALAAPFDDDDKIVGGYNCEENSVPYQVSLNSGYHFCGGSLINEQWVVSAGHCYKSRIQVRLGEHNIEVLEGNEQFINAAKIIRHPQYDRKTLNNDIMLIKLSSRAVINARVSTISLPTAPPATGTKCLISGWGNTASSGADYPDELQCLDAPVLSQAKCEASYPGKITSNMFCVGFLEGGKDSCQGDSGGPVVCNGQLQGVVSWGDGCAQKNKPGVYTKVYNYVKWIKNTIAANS

[17] = species: Homo sapiens; experiment: Selectivity ratio of Ki for human F9a to Ki for human alpha-thrombin
[18] = Drug level in rat hepatocytes treated with Methyl 3-(((3-(2-((5-Chloro-2-(((methoxycarbonyl)amino)-methyl)benzyl)amino)-2-oxoethyl)-4-methyl-2-oxo-5,6-dihydropyridin-1(2H)-yl)amino)methyl)benzoate assessed as esterase-mediated compound formation at 4 uM after 40 mins by ultraperformance liquid chromatographic method; type: ADME, cell-based; conditions: isolated protein
[19] = Cmax in Han Wistar rat at 1 umol/kg, po administered via gavage by LC-MS/MS method; type: ADME, organism-based; set-up: dose 1 umol/kg, route oral; conditions: in vivo
How it was run: (§2)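 Male Han Wistar rats, cannulated in the carotid artery for sampling and the jugular vein for i.v. dosing, one week before the study (two days before for intraduodenal dosing). Single doses: 0.5 µmol/kg i.v., or 1 µmol/kg by gavage or intraduodenally. Vehicles were 5% mannitol in water or DMA:TEG:water (1:1:1). Plasma sampled up to 24 h and analysed by LC-MS/MS. Non-compartmental analysis; means of n=3, with F from mean AUCinf.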

[20] = Drug level in human liver microsomes treated with treated with 25-Chloro-18-methyl-13,14,17,20,22,23-hexahydro-1H,7H-15,19-methano-8,12-(metheno)-4,6,2,14,15,22-benzodioxatetraazacyclopentacosine-3,7,21,28(1H,16H)-tetrone in presence of NADPH; type: ADME, Microsome
[21] = physchem; conditions: 1-octanol/phosphate buffer, pH 7.4
[22] = (§3) Drug level in rat hepatocytes treated with 25-Chloro-5,18-dimethyl-13,14,17,20,22,23-hexahydro-1H,7H-15,19-methano-8,12-(metheno)-4,6,2,14,15,22-benzodioxatetraazacyclopentacosine-3,7,21,28(2H,16H)-tetrone assessed as esterase-mediated compound formation at 4 uM after 40 mins by ultraperformance liquid chromatographic method; type: ADME, cell-based; conditions: isolated protein
[23] = Drug level in human liver microsomes treated with treated with 25-Chloro-5,18-dimethyl-13,14,17,20,22,23-hexahydro-1H,7H-15,19-methano-8,12-(metheno)-4,6,2,14,15,22-benzodioxatetraazacyclopentacosine-3,7,21,28(2H,16H)-tetrone in absence of NADPH; type: ADME, Microsome
[24] = Apparent terminal half life in Han Wistar rat at 0.5 umol/kg, iv by LC-MS/MS method; type: ADME, organism-based; conditions: in vivo, read-out: betat1/2(app) (converted); how it was run: as §2
[25] = Volume of distribution at steady state in Han Wistar rat at 0.5 umol/kg, iv by LC-MS/MS method; type: ADME, organism-based; conditions: in vivo, read-out: Vdss; how it was run: as §2
[26] = Drug level in human liver microsomes treated with treated with 25-Chloro-18-methyl-13,14,17,20,22,23-hexahydro-1H,7H-15,19-methano-8,12-(metheno)-4,6,2,14,15,22-benzodioxatetraazacyclopentacosine-3,7,21,28(1H,16H)-tetrone in absence of NADPH; type: ADME, Microsome
[27] = Oral bioavailability in Han Wistar rat at 1 umol/kg administered via gavage by LC-MS/MS method; type: ADME, organism-based; conditions: in vivo; how it was run: as §2
[28] = Efflux ratio of apparent permeability across basolateral to apical over apical to basolateral side in human Caco2 cells at 10 uM after 45 to 120 mins by ultraperformance LC/MS/MS method; conditions: Caco-2
[29] = Drug level in human hepatocytes treated with 25-Chloro-18-methyl-13,14,17,20,22,23-hexahydro-1H,7H-15,19-methano-8,12-(metheno)-4,6,2,14,15,22-benzodioxatetraazacyclopentacosine-3,7,21,28(1H,16H)-tetrone assessed as esterase-mediated compound formation at 4 uM after 40 mins by ultraperformance liquid chromatographic method; type: ADME, cell-based; conditions: isolated protein
How it was run: (§4)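 Cryopreserved human hepatocytes at 10^6 viable cells/mL, thawed and pre-warmed 10 min at 37 °C. Compound added from CH3CN stock at 4 µM final. Incubated 40 min, then quenched in cold CH3CN, with compound-free incubations as blanks. Metabolites assigned by LC-MS product ion spectra.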

[30] = Clearance in Han Wistar rat at 0.5 umol/kg, iv by LC-MS/MS method; type: ADME, organism-based; conditions: in vivo; how it was run: as §2
[31] = as §3, with “human” for “rat”; type: ADME, cell-based; conditions: isolated protein; how it was run: as §4
[32] = Apparent permeability across apical to basolateral side in human Caco2 cells at 10 uM after 45 to 120 mins by ultraperformance LC/MS/MS method; conditions: Caco-2
[33] = Apparent terminal half life in Han Wistar rat at 1 umol/kg, po administered via gavage by LC-MS/MS method; type: ADME, organism-based; conditions: in vivo, read-out: betat1/2(app) (converted); how it was run: as §2
[34] = AUCinfinity in Han Wistar rat at 0.5 umol/kg, iv by LC-MS/MS method; type: ADME, organism-based; set-up: dose 0.5 umol/kg, time infinity, route intravenous; conditions: in vivo; how it was run: as §2
[35] = AUCinfinity in Han Wistar rat at 1 umol/kg, po administered via gavage by LC-MS/MS method; type: ADME, organism-based; set-up: dose 1 umol/kg, time infinity, route oral; conditions: in vivo; how it was run: as §2
[36] = Drug level in human liver microsomes treated with treated with 25-Chloro-5,18-dimethyl-13,14,17,20,22,23-hexahydro-1H,7H-15,19-methano-8,12-(metheno)-4,6,2,14,15,22-benzodioxatetraazacyclopentacosine-3,7,21,28(2H,16H)-tetrone in presence of NADPH; type: ADME, Microsome
[37] = rat, isolated protein, 40 min, 4 µM
[38] = Solubility of the compound in phosphate buffer at pH 7.4 at 25 degC after 24 hrs by ultraperformance LC/MS/MS method

SMILES | Ki [1] [µM] | IC50 [2] [µM] | Ratio Ki [3] | Ki [4] [µM] | Ratio Ki [5] | Ratio Ki [6] | Ratio Ki [7] | Ki [8] [µM] | Ki [9] [µM] | microsomal CLint at 1 µM [10] [µL/min/mg] | IC50 [11] [µM] | Ki [12] [µM] | IC50 [13] [µM] | Ratio Ki [14] | Ki [15] [µM] | Ki [16] [µM] | Ratio Ki [17] | also measured
CC1=C(CC(=O)NCc2cc(Cl)ccc2CN)C(=O)N(NCc2ccccc2)CC1 | 0.0005 | 0.68 | > 1000 | > 17 | > 1000 | > 1000 | > 1000 | > 19 | > 33 | 150 | 13 | > 29 | 0.072 | > 1000 | > 19 | > 5.4 | > 1000 | 
CC1=C(CC(=O)NCc2cc(Cl)ccc2CNC(=O)OC(C)(C)C)C(=O)N(NCc2cccc(C(=O)O)c2)CC1 |  |  |  |  |  |  |  |  |  |  |  |  |  |  |  |  |  | Drug metabolism [18]: Metabolite_Detected
CC1=C(CC(=O)NCc2cc(Cl)ccc2CN)C(=O)N(NCc2cccc(C(=O)O)c2)CC1 | 0.0046 | 1.2 | > 1000 | > 17 | > 1000 | > 1000 | > 1000 | > 19 | > 33 | < 15 | > 50 | > 29 | 0.097 | > 1000 | > 19 | > 5.4 | > 1000 | Cmax [19]: 4 nM; Drug metabolism [20]: Metabolite_Detected; logD at 3 h [21]: -0.5; Drug metabolism [22]: Metabolite_Detected; Drug metabolism [23]: Metabolite_Detected; half-life [24]: 21 min; Vd [25]: 0.23 L/kg; Drug metabolism [26]: Metabolite_Detected; bioavailability [27]: 0.5%; efflux ratio at 10 µM [28]: 2.4; Drug metabolism [29]: Metabolite_Detected; clearance [30]: 32.4 mL/min/kg; Drug metabolism [31]: Metabolite_Detected; Papp A→B at 10 µM [32]: 0.1 ×10⁻⁶ cm/s; half-life [33]: 33.6 min; AUC(0-inf) [34]: 0.258 µM·h; AUC(0-inf) [35]: 0.0025 µM·h; Drug metabolism [36]: Metabolite_Detected; Drug metabolism [37]: Metabolite_Detected; solubility at 24 h [38]: > 100 µM
